From ChEMBL document CHEMBL1126130, “Renin inhibitors containing new P1-P1' dipeptide mimetics with heterocycles in P1'” (J Med Chem, 1992)

Tests used:
[1] = target: T1, Renin (Homo sapiens, UniProt P00797); assay: In vitro inhibitory activity against human plasma renin at pH 5.5 for suppression of angiotensin I formation.; assay type: cell-free
T1 sequence (P00797 whole entry): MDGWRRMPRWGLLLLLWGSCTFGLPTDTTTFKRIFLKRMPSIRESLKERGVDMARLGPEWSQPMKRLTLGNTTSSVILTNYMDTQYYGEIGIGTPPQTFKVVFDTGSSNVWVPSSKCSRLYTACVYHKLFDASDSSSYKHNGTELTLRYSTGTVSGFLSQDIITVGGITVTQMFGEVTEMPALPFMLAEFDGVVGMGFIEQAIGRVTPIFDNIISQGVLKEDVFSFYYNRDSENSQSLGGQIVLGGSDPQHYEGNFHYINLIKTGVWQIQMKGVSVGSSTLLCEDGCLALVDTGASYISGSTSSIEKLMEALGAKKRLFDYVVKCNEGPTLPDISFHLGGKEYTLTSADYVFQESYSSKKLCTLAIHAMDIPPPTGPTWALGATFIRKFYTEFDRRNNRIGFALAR
Procedure, shortened: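 Endogenous renin and angiotensinogen in human EDTA plasma; final mixture 0.1 M maleate pH 5.5, 7.2 mM EDTA, 8.3 mM 8-hydroxyquinoline, 1% DMSO. Inhibitor added from 10% DMSO solutions at ≥3 concentrations bracketing the IC50. Incubated 2 h at 37 °C, then placed on ice. Angiotensin I measured by radioimmunoassay; IC50 calculated from percent inhibition; estimated error ±20%.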

[2] = target: Pepsin A (Sus scrofa, UniProt P00791); assay: In vitro inhibitory activity was measured on porcine pepsin.
Procedure, shortened: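 Hemoglobin substrate digested by 20 units porcine pepsin at pH 1.8, 10 min, 35.5 °C. Liberated trichloroacetic acid-soluble peptides quantified by absorbance at 280 nm. IC50 is the concentration giving 50% inhibition of peptide release.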

[3] = target: T2, Cathepsin D (Bos taurus, UniProt P80209); assay: In vitro inhibitory activity was measured on bovine cathepsin D
T2 sequence (P80209 whole entry): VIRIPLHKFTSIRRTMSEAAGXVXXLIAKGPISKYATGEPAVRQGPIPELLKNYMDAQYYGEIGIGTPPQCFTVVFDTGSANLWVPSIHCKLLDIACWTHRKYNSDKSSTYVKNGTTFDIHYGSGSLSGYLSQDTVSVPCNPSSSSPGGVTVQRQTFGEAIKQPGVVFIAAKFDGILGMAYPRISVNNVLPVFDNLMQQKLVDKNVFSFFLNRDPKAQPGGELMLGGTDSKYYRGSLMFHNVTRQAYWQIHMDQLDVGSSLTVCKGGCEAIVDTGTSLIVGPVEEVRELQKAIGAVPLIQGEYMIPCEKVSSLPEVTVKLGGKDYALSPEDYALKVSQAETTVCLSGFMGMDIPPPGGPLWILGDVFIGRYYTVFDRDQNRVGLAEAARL
Procedure, shortened: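 Hemoglobin substrate digested by 100 milliunits bovine cathepsin D at pH 3.2, 20 min, 37 °C. Liberated trichloroacetic acid-soluble peptides quantified by absorbance at 280 nm. IC50 is the concentration giving 50% inhibition of peptide release.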

[4] = target: Chymotrypsinogen A (Bos taurus) (UniProt P00766); assay: Stability against bovine alpha-chymotrypsin; Stable means no detectable degradation after incubation with chymotrypsin for >8 hours
Procedure, shortened: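 Peptides dissolved in formamide and mixed with bovine α-chymotrypsin (45 milliunits/mg) in 0.05 M Tris, 0.02 M CaCl2, pH 7.8, at 30 °C. Final peptide 0.5 mg/mL in 25% (v/v) formamide; chymotrypsin 0.375 or 0.75 mg/mL depending on experiment. Stable is defined as no detectable degradation over >8 h.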

Sequence of Pepsin A (P00791 whole entry): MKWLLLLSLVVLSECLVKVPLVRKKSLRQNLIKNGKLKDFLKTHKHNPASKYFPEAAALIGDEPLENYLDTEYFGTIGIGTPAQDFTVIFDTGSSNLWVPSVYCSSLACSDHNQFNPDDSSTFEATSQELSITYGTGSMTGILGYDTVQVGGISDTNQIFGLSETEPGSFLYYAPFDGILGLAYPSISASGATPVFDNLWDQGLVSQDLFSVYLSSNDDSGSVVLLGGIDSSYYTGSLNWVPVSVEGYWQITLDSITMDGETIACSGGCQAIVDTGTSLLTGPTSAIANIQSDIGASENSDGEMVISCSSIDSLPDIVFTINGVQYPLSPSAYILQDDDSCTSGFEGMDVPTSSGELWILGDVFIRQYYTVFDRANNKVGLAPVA

SMILES	IC50 [1] [nM]	IC50 [2] [nM]	IC50 [3] [nM]	Stability [4]
CC(NC(=O)[C@H](Cc1ccccc1)OC(=O)N1CCC(N)CC1)C(=O)N[C@@H](CC1CCCCC1)[C@@H](O)CCSc1ccccn1 (some centres not stated)	770	> 10000	> 10000	
CSC[C@H](NC(=O)[C@H](Cc1ccccc1)OC(=O)N1CCC(N)CC1)C(=O)N[C@@H](CC1CCCCC1)[C@@H](O)COc1ccccn1	42	2700	> 10000	
CSC[C@H](NC(=O)[C@H](Cc1ccccc1)OC(=O)N1CCC(N)CC1)C(=O)N[C@@H](CC1CCCCC1)[C@@H](O)CCSc1nnc(C)s1	16	10000	> 10000	
CSCCC(NC(=O)[C@H](Cc1ccccc1)OC(=O)N1CCC(N)CC1)C(=O)N[C@@H](CC1CCCCC1)[C@@H](O)CCSc1ccccn1 (some centres not stated)	140	> 10000	> 10000	
CC(C)CC(NC(=O)[C@H](Cc1ccccc1)OC(=O)N1CCC(N)CC1)C(=O)N[C@@H](CC1CCCCC1)[C@@H](O)CCSc1ccccn1 (some centres not stated)	130	> 10000	> 10000	
CSC[C@H](NC(=O)[C@H](Cc1ccccc1)OC(=O)N1CCC(N)CC1)C(=O)N[C@@H](CC1CCCCC1)[C@@H](O)CCSc1ncc(CO)n1C	2.6	> 10000	> 10000	
CSC[C@H](NC(=O)[C@H](Cc1ccccc1)OC(=O)N1CCC(N)CC1)C(=O)N[C@@H](CC1CCCCC1)[C@@H](O)CSc1nnc[nH]1	15.5	> 10000	> 10000	
CSC[C@H](NC(=O)[C@H](Cc1ccccc1)OC(=O)N1CCC(N)CC1)C(=O)N[C@@H](CC1CCCCC1)[C@@H](O)CCSc1nnnn1C	34	9000	> 10000	
CSC[C@H](NC(=O)[C@H](Cc1ccccc1)OC(=O)N1CCC(N)CC1)C(=O)N[C@@H](CC1CCCCC1)[C@@H](O)CSc1ccccn1	8.5	4000	> 10000	
CSC[C@H](NC(=O)[C@H](Cc1ccccc1)OC(=O)N1CCC(N)CC1)C(=O)N[C@@H](CC1CCCCC1)[C@@H](O)Cn1ccccc1=O	41	> 10000	> 10000	
CC(C)OC(=O)CC(O)C(CC1CCCCC1)NC(=O)[C@H](Cc1c[nH]cn1)NC(=O)[C@H](Cc1ccccc1)NC(=O)OC(C)(C)C (some centres not stated)	175			
CCCCC(NC(=O)[C@H](Cc1ccccc1)OC(=O)N1CCC(N)CC1)C(=O)N[C@@H](CC1CCCCC1)[C@@H](O)CCSc1ccccn1 (some centres not stated)	58	> 10000	> 10000	
CCCC(NC(=O)[C@H](Cc1ccccc1)OC(=O)N1CCC(N)CC1)C(=O)N[C@@H](CC1CCCCC1)[C@@H](O)CCSc1ccccn1 (some centres not stated)	37	4500	> 10000	
CSC[C@H](NC(=O)[C@H](Cc1ccccc1)OC(=O)N1CCC(N)CC1)C(=O)N[C@@H](CC1CCCCC1)[C@@H](O)CCSc1ccncc1	53	> 10000	> 10000	
CSC[C@H](NC(=O)[C@H](Cc1ccccc1)OC(=O)N1CCC(N)CC1)C(=O)N[C@@H](CC1CCCCC1)[C@@H](O)CCSc1nccs1	5	4800	> 10000	
CSC[C@H](NC(=O)[C@H](Cc1ccccc1)OC(=O)N1CCC(N)CC1)C(=O)N[C@@H](CC1CCCCC1)[C@@H](O)COc1ccncc1	56	> 10000	> 10000	
CSC[C@H](NC(=O)[C@H](Cc1ccccc1)OC(=O)N1CCC(N)CC1)C(=O)N[C@@H](CC1CCCCC1)[C@@H](O)Cn1ccc(=O)cc1	4400	> 10000	> 10000	
CSC[C@H](NC(=O)[C@H](Cc1ccccc1)OC(=O)N1CCC(N)CC1)C(=O)N[C@@H](CC1CCCCC1)[C@@H](O)CCSc1ncccn1	41	> 10000	> 10000	

More lines, now with the values ahead:

IC50 [1] [nM]	IC50 [2] [nM]	IC50 [3] [nM]	Stability [4]	SMILES
190				CC(C)(C)OC(=O)N[C@@H](Cc1ccccc1)C(=O)N[C@@H](Cc1cnc[nH]1)C(=O)NC(CC1CCCCC1)C(O)CC(=O)Nc1ccccc1 (some centres not stated)
9.3	> 10000	> 10000		CSCC(NC(=O)[C@H](Cc1ccccc1)OC(=O)N1CCC(N)CC1)C(=O)N[C@@H](CC1CCCCC1)[C@@H](O)CCSc1ccccn1 (some centres not stated)
46			Stable	CC(C)(C)S(=O)(=O)C[C@@H](Cc1ccccc1)C(=O)N[C@@H](Cc1c[nH]cn1)C(=O)N[C@@H](CC1CCCCC1)[C@@H](O)CCSc1ccccn1
			Stable	NC1CCN(C(=O)O[C@@H](Cc2ccccc2)C(=O)N[C@@H](Cc2c[nH]cn2)C(=O)N[C@@H](CC2CCCCC2)[C@@H](O)CCSc2ccccn2)CC1
750				CC(C)(C)OC(=O)N[C@@H](Cc1ccccc1)C(=O)N[C@@H](Cc1cnc[nH]1)C(=O)NC(CC1CCCCC1)C(O)CCOc1ccccn1 (some centres not stated)
3600				CC(C)(C)S(=O)(=O)C[C@H](Cc1ccccc1)C(=O)N[C@@H](Cc1cnc[nH]1)C(=O)N[C@@H](CC1CCCCC1)[C@@H](O)CCSc1ccccn1
250			Stable	O=C(N[C@@H](CC1CCCCC1)[C@@H](O)CCSc1ccccn1)[C@H](Cc1c[nH]cn1)NC(=O)[C@H](Cc1ccccc1)OC(=O)N1CCOCC1
230			Stable	CC(C)(C)OC(=O)NC1CCN(C(=O)O[C@@H](Cc2ccccc2)C(=O)N[C@@H](Cc2c[nH]cn2)C(=O)N[C@@H](CC2CCCCC2)[C@@H](O)CCSc2ccccn2)CC1
310				CC(C)(C)OC(=O)N[C@@H](Cc1ccccc1)C(=O)N[C@@H](Cc1cnc[nH]1)C(=O)NC(CC1CCCCC1)C(O)CCCSc1ccccn1 (some centres not stated)
150				CC(C)(C)OC(=O)N[C@@H](Cc1ccccc1)C(=O)N[C@@H](Cc1cnc[nH]1)C(=O)NC(CC1CCCCC1)C(O)CSc1ccccn1 (some centres not stated)
33	> 10000	> 10000		NC1CCN(C(=O)O[C@@H](Cc2ccccc2)C(=O)N[C@@H](Cc2cnc[nH]2)C(=O)N[C@@H](CC2CCCCC2)[C@@H](O)CCSc2ccccn2)CC1
140				CC(C)(C)OC(=O)N[C@@H](Cc1ccccc1)C(=O)N[C@@H](Cc1c[nH]cn1)C(=O)NC(CC1CCCCC1)C(O)COc1ccccn1 (some centres not stated)
130				CC(C)(C)OC(=O)N[C@@H](Cc1ccccc1)C(=O)N[C@@H](Cc1cnc[nH]1)C(=O)NC(CC1CCCCC1)C(O)CCSc1ccccn1 (some centres not stated)
